Laboratory results as given in PMC5305809 (ACS chemical biology, 2016).

Key:
[1] = system: Jurkat cells; assay: Global fatty acylation by metabolic labeling; format: cell-based; conditions: 25 μM inhibitor, 15 hrs
[2] = system: Jurkat cells; assay: Western blot for global protein lysine acetylation; format: cell-based; conditions: Jurkat cells treated with 25 μM HDAC inhibitor
Method in brief: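 Jurkat cells in RPMI 1640 with 10% FBS, exposed to test compound (25 μM) for 15 hrs. Cells lysed in 4% SDS buffer with protease inhibitor cocktail and nuclease, protein quantified by BCA.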

[3] = system: HEK-293T cells; assay: Global fatty acylation by metabolic labeling; format: cell-based, human
Method in brief: (§1)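 Cells grown in DMEM with 10% FBS at 37 °C, 5% CO2. They were pretreated with test compound or DMSO, then cultured with Alk12, an alkyne myristic acid analogue, for metabolic labeling. Labeled proteins were clicked to BODIPY-azide and precipitated. Cysteine acylation was removed with 0.5 M hydroxylamine pH 8.0 at 95 °C for 7 min. Read-out was in-gel fluorescence after SDS-PAGE.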

[4] = system: HeLa cells; assay: Global fatty acylation by metabolic labeling; format: cell-based
Method in brief: as §1

[5] = system: MDA-MB 231 cells; assay: Global fatty acylation by metabolic labeling; format: cell-based
Method in brief: as §1

[6] = biological target: T1, HDAC8 (Homo sapiens, UniProt Q9BY41); assay: HDAC8 kinetics assay on H3K9 acyl peptides; format: biochemical; conditions: for kcat/Km: from slope of linear plot where kcat ND
T1 sequence (Q9BY41 1-377): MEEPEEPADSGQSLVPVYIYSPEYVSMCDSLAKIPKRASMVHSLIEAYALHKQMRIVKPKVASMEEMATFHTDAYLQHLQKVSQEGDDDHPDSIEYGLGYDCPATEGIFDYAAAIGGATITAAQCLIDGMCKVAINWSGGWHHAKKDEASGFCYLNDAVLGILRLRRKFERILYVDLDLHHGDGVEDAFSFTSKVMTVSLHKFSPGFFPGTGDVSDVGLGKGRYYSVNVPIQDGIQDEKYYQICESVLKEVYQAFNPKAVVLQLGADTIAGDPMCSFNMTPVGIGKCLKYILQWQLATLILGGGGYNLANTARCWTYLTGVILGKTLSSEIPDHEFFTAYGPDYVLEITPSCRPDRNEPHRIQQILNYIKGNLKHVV

[7] = recombinant HDAC8 from E. coli, 1 μM, 37 °C, 1 hr, pH 8, duplicate, ± S.D.
[8] = recombinant HDAC8 from Sf9 insect cells
[9] = recombinant HDAC8 from E. coli, 1 μM, 37 °C, 1 hr, pH 8, duplicate, ± S.D., SD

Compound | global protein lysine fatty acylation vs control (Alk12 labeling) [1] | global lysine acetylation level (Western blot) [2] | Km [6, 7] [µM] | Km [6, 9] [µM] | kcat [6, 9] [S^−1] | other results
Nc1ccccc1NC(=O)c1ccc(CNc2nccc(-c3cccnc3)n2)cc1 [Mocetinostat] | only PCI-34051-treated Jurkat cells exhibited enhanced global protein lysine fatty acylation | did not noticeably increase protein lysine acetylation | – | – | – | –
COc1ccc(Cn2ccc3ccc(C(=O)NO)cc32)cc1 [PCI-34051] | exhibited enhanced global protein lysine fatty acylation | did not noticeably increase protein lysine acetylation | – | – | – | fatty acylation vs DMSO control (Alk12 labeling) [3]: slightly increased fatty acylation; fatty acylation vs DMSO control (Alk12 labeling) [4]: slightly increased fatty acylation; fatty acylation vs DMSO control (Alk12 labeling) [5]: slightly increased fatty acylation
Cc1[nH]c2ccccc2c1CCNCc1ccc(/C=C/C(=O)NO)cc1 [Panobinostat] | much lower than the control | predominantly increased the acetylation of protein bands around 55 kDa | – | – | – | –
O=C(CCCCCCC(=O)Nc1ccccc1)NO [SAHA] | much lower than the control | predominantly increased the acetylation of protein bands around 55 kDa | – | – | – | –
KQTARKSTGGWW [Acetyl H3K9] | – | – | > 600 | – | – | Km [6, 8]: > 300 µM; kcat/Km [6, 8]: 480.8 ^b S^−1.M^−1
KQTARKSTGGWW [Butyryl H3K9] | – | – | > 200 | – | – | –
KQTARKSTGGWW [Dodecanoyl H3K9] | – | – | – | 69.5 ± 10.1 | 0.0123 ± 0.0013 | –
KQTARKSTGGWW [Myristoyl H3K9] | – | – | ~16 | 15.8 ± 5.1 | 0.0019 ± 0.0003 | demyristoylation catalytic efficiency relative to deacetylation ([6]; HDAC8 purified from Sf9 insect cells, myristoyl- vs acetyl-H3K9): > 2 times; Km [6, 8]: 60.5 µM; kcat [6, 8]: 0.0755 ^b S^−1; kcat/Km [6, 8]: 1,246 ^b S^−1.M^−1
KQTARKSTGGWW [Octanoyl H3K9] | – | – | – | 146 ± 10.3 | 0.0202 ± 0.0005 | –
KQTARKSTGGWW [Palmitoyl H3K9] | – | – | – | 18.3 ± 7.4 | 0.0005 ± 0.00007 | –
